Shown is part of a subset that was picked to be rich in hits.
Mac1 fbg inh: CD11b/CD18-fibrinogen binding inhibition; P05107+P11215; K562 CD11b/CD18 adhesion to fibrinogen, ATPlite luminescence; Mn2+ added to activate the integrin; inhibition, % at 10 µM; actives 0.54% (n = 93,000); AID 1497;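 active = primary inhibition of 50% or more at 10 µM, then 40% or more on retest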
Target sequence (P05107 whole entry, looked up, other chains not shown): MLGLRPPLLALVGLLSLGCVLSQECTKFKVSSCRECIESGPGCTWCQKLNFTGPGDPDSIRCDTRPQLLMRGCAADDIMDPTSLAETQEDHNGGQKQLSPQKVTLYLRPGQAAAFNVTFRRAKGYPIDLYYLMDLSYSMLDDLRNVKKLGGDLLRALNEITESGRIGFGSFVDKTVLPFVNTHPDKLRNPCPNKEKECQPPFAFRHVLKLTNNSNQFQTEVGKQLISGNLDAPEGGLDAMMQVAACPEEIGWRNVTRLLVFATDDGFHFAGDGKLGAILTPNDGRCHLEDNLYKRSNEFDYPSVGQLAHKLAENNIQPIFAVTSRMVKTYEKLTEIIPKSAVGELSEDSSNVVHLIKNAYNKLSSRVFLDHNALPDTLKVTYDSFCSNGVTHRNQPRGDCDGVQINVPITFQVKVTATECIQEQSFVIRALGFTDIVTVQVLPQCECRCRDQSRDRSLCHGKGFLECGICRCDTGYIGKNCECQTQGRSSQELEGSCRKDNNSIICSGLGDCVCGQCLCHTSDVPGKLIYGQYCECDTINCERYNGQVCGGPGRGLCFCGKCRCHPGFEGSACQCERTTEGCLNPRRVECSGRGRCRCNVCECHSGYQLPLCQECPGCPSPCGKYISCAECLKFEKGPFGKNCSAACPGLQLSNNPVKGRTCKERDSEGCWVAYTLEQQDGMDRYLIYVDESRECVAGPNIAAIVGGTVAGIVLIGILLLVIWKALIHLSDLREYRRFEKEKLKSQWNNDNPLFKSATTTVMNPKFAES
E coli WT exp: E. coli BW25113 growth inhibition, expanded screen. OD600 absorbance. growth inhibition, % at 100 µM. actives 0.15% (n = 98,000). AID 710;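 active = growth inhibition above about 50% at one test dose, limit read from the data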;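 note: growth measured after 20 h incubation at 37 °C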
tolC growth inh: blocks growth of E. coli BW25113 tolC mutant; OD615; growth inhibition, % at 10 µM (by protocol); actives 2.2% (n = 65,000); AID 573;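 active = growth inhibition at or above a cutoff equal to the mean over every tested compound plus 3 SD, cut at about 60% in these data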;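 note: growth measured after 20 h incubation at 37 °C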
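System: E. coli ΔtolC::kan strain BW25113; Buffer or medium: LB broth supplemented with 50 µg/mL kanamycin; Compound: 10 µM final, single dose; Incubation: bacterial growth with compound for 20 h at 37 °C; Signal: A615 absorbance measurement; Evaluation: growth inhibition in percent.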
Mac1 fbg enh: enhancers of human CD11b/CD18 binding to fibrinogen | activation, % at 10 µM | P05107+P11215 | AID 1499 | K562 CD11b/CD18 adhesion to fibrinogen, ATPlite luminescence | actives 0.07% (n = 93,000);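 active = 10 µM primary screen giving 50% or more activity, confirmed by 40% or more on retest at that dose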
A number is an active result; . = inactive; / = no result given.

SMILES | Mac1 fbg inh | E coli WT exp | tolC growth inh | Mac1 fbg enh
O=c1cc(O)c2c(=O)n(-c3ccccc3)c3ccccc3c2o1 | . | . | . | .
O=C1C(Cc2cccc([N+](=O)[O-])c2)SC(=Nc2ccccc2)N1c1ccccc1 (stereo unspecified) | . | / | / | .
CCCn1nc([N+](=O)[O-])c(C(C#N)c2nc3ccccc3s2)c(Cl)c1=O (stereo unspecified) | 95 | . | / | .
CCC(=O)Nc1c(C#N)c2nc3ccccc3nc2n1-c1ccc(C)cc1 | / | / | . | /
C=CCSc1nc(C)cc(/C=C\c2ccccc2)c1C#N | / | . | / | /
CCc1nnc(NC(=O)c2ccc(S(=O)(=O)N(CC)CC)cc2)s1 | / | . | . | /
O=C(CC(Nc1ccc(F)cc1)C(=O)OCC(=O)c1cccs1)c1ccccc1 (stereo unspecified) | . | / | / | .
CCOC(=O)c1sc2nc(CN3CCN(c4cccc(C(F)(F)F)c4)CC3)[nH]c(=O)c2c1C | . | / | / | .
CCCCN(CCCC)S(=O)(=O)c1ccc(C(=O)Nc2nnc(COC)o2)cc1 | . | . | 96.9 | .
Cc1[nH]n(-c2ccc(F)cc2)c(=O)c1/C=N/c1sc2c(c1C#N)CCCC2 | . | . | / | .
Cc1ccccc1S(=O)(=O)Cc1ccc(C(=O)N2CC(C)CC(C)C2)o1 (stereo unspecified) | . | . | . | .
CCC(Oc1ccccc1)C(=O)Nc1ccc(-c2nnc(-c3ccco3)o2)cc1 (stereo unspecified) | . | . | 66 | .
O=C(CSc1nnc(Cc2cccs2)n1Cc1ccco1)Nc1cc(Cl)cc(Cl)c1 | . | . | 90.8 | .
CC(C)N(C(=O)COC(=O)CNC(=O)c1ccc(Br)cc1)c1ccccc1 | . | / | / | .
COC(=O)c1ccc(NC(=O)c2cccc(Cl)c2)o1 | / | . | / | /
Cc1ccc(S(=O)(=O)C(C#N)c2nc3ccccc3nc2N2CCCCC2)cc1 (stereo unspecified) | . | / | . | .
CCn1c(SCC(=O)Nc2nc(-c3ccccc3)cs2)nnc1-c1ccccc1O | . | . | 86 | .
Cc1cc(C)c2nc(SCC(=O)NCCC3=CCCCC3)cc(C)c2c1 | . | / | / | .
Cc1nc2c(Br)cc(Br)cc2cc1O | 90 | . | / | .
CCCOC(=O)c1ccc(Oc2c(-c3ccc(O)cc3O)n[nH]c2C)cc1 | . | . | 100 | .
COc1ccc(-c2cnc(SCC(=O)Nc3cc(C)on3)n2Cc2ccco2)cc1 | . | . | 79.8 | .
CCOc1ncccc1C(=O)N(C)CC(=O)Nc1ccccc1SC | . | / | / | .
CCOC(=O)c1nnn(-c2nonc2-n2cccc2)c1CN1CCC(C)CC1 | / | . | 70 | /
COc1c(N2CCN(C(=S)Nc3ccc(F)cc3)C(C)C2)c(F)cc2c(=O)c(C(=O)O)cn(C3CC3)c12 (stereo unspecified) | / | 99 | / | /
O=C(Oc1ccc2ccccc2c1Cl)N1CCCC1 | . | . | 61 | .
SMILES | Mac1 fbg inh | E coli WT exp | tolC growth inh | Mac1 fbg enh
CCCCCc1nnc(NC(=O)Cn2cnc3ccccc3c2=O)s1 | . | / | / | .
CC(C(=O)Nc1sc2c(c1C(=O)NCC1CCCO1)CCC2)N1C(=O)c2ccccc2C1=O (stereo unspecified) | . | / | / | .
CCOc1ccc(-c2nnc(NC(=O)c3ccc(OCC(C)C)c(OC)c3)o2)cc1 | / | . | 100 | /
O=[N+]([O-])c1ccc(N=Nc2ccc(O)cc2O)cc1 | 93.8 | . | / | .
N#CC(c1nc2ccccc2nc1N1CCCCC1)S(=O)(=O)c1ccc(Cl)cc1 (stereo unspecified) | . | / | 89 | .
Cc1cccc(N2CCN(C(=O)C3CCCCC3)CC2)c1C | . | . | . | .
CCc1nnc(NC(=O)CSc2nnc(-c3ccccc3O)n2CC)s1 | . | . | / | .
O=c1cc(O)c2c(=O)n3c4c(cccc4c2o1)CCC3 | / | / | 96 | /
Cc1ccc(Nc2nnc(SCC(=O)NCCN3C(=O)CSC3=O)s2)cc1C | . | / | / | .
CN1CCN(CC#CCn2c3ccccc3c3ccccc32)CC1 | . | . | . | .
CCn1cc(/C=N/N=C2\CCC3C4CCc5cc(O)ccc5C4CC[C@]23C)c(C)n1 (stereo partly specified) | . | . | / | .
COc1ccc(CNC(=O)COC(=O)c2cc(-c3cccs3)nc3ccccc23)cc1OC | . | . | / | .
Cc1ccc(C(=O)Nc2sc3c(c2C(=O)O)CCCCC3)o1 | . | . | . | .
CSc1nc2ccc(S(=O)(=O)N(C)C)cc2s1 | . | . | / | .
CC1CCCN(S(=O)(=O)c2ccc(NC(=O)c3cccc(-n4cnnn4)c3)cc2)C1 (stereo unspecified) | . | . | 73 | .
O=C(Nc1cccc(Cl)c1)N(CCN1CCOCC1)Cc1cccc(Cl)c1 | . | . | 100.0 | .
CC1=CC(C)(C)N(S(=O)(=O)c2ccc(C)cc2)c2ccccc21 | 51.9 | . | / | .
Cc1cc(-c2nnc3n2N=C(c2ccc(-c4ccccc4)cc2)CS3)n[nH]1 | . | . | 92 | .
COc1ccc(-c2nnc(NC(=O)c3ccc(S(=O)(=O)N4CCCc5ccccc54)cc3)o2)cc1 | . | . | . | .
COc1ccc(NC(=O)c2ccc(S(=O)(=O)N3CCOCC3)cc2)c(OC)c1 | . | . | . | .
CCN1CCN(c2cc3c(cc2F)c(=O)c(C(=O)O)cn3C2CC2)CC1 | / | / | . | /
Cc1ccc(C)c(Cn2c(CN(C)Cc3ccccc3)nc3c2c(=O)n(C)c(=O)n3C)c1 | . | . | 81 | .
O=c1c(C(c2ccccc2)c2c(O)sc3ccccc3c2=O)c(O)sc2ccccc12 | 91.7 | . | / | .
CCCCn1c(NC(=O)c2ccccc2)c(C#N)c2nc3ccccc3nc21 | 99.3 | . | 66.9 | .
C=CCSc1nc2c(c(=N)n1CC=C)C1CCCC1S2 (stereo unspecified) | . | . | 96 | .
SMILES | Mac1 fbg inh | E coli WT exp | tolC growth inh | Mac1 fbg enh
CCOC(=O)C1=C(C)NC(SCC(=O)Nc2cc(C)on2)=C(C#N)C1c1cccs1 (stereo unspecified) | . | . | 94 | .
CCOc1ccc(-c2n[nH]c(C)c2Oc2ccccc2OC)c(O)c1 | . | . | 95 | .
Cc1cc(Cl)ccc1OCCCC(=O)N1CCCCC1 | . | . | / | .
c1ccc(N(c2ccccc2)c2nc(N3CCCC3)nc(-n3ccnc3)n2)cc1 | . | . | . | .
CCc1nnc(NC(=O)c2ccc(S(=O)(=O)N(CC)Cc3ccccc3)cc2)o1 | . | . | 100.0 | .
COC(=O)c1c(NC(=O)c2ccc(C)o2)sc2c1CCCCC2 | . | . | 63.0 | .
O=[N+]([O-])c1cc(S(=O)(=O)Nc2cccc(C(F)(F)F)c2)ccc1-n1nnc2ccccc21 | 95 | . | / | .
On1onc2c3cc(-c4ccccc4)nc3ccc21 | . | . | 98.0 | .
CC(C)CC(=O)n1sc(NC(=O)c2ccccc2)nc1=O | 55 | . | / | .
COC(=O)c1[nH]c2cccc(OC)c2c1NC(=O)CN1CCOCC1 | . | . | . | .
O=C(Nc1nc2ccccc2n1CCOc1ccc(Cl)cc1)c1ccco1 | . | . | 77 | .
COc1ccc(N2CCN(CC(=O)Nc3nc4c(s3)CC(C)CC4)CC2)cc1 (stereo unspecified) | . | . | 100.0 | .
C=CCNC(=S)NNC(=O)CCC(O)CCCCC (stereo unspecified) | . | . | / | .
N#Cc1c(N)n(CCc2ccc(F)cc2)c2nc3ccccc3nc12 | . | . | / | .
COc1ccc(/C=N/Nc2nncc3ccccc23)cc1 | 95 | / | / | .
CCn1c(COc2ccccc2)nnc1SCC(=O)NC1CCCCC1 | . | . | . | .
Cc1[nH]nc(-c2ccc(O)cc2O)c1Oc1ccccc1 | . | . | . | .
